In ChEMBL document CHEMBL1255300, “Pharmacodynamics of the antibacterial effect and emergence of resistance to tomopenem, formerly RO4908463/CS-023, in an in vitro pharmacokinetic model of Staphylococcus aureus infection” (Antimicrob Agents Chemother, 2008):
In brackets after ≈: the same amount, converted by molar mass. Activity calls are given as the source filed them. The calls are words filed in the database; no cut-off is given here.

Experiments:
Staphylococcus aureus [1] = experiment: Antibacterial activity against methicillin-sensitive Staphylococcus aureus 5956 infected in in vitro pharmacokinetic model assessed as reduction in viable count at 1500 mg, iv every 8 hrs measured after 12 hrs using 10^6 CFU/ml inoculum; assay type: functional
Staphylococcus aureus [2] = experiment: Antibacterial activity against methicillin-resistant Staphylococcus aureus 33921 infected in in vitro pharmacokinetic model assessed as time required to 99.9% killing at 1500 mg, iv every 8 hrs using 10^6 CFU/ml inoculum; assay type: functional
Staphylococcus aureus [3] = experiment: AUBKC (0 to 48 hrs) in methicillin-resistant Staphylococcus aureus 33922 infected in in vitro pharmacokinetic model at 1500 mg, iv every 8 hrs using 10^8 CFU/ml inoculum; assay type: functional
Method in brief: (§1)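 Single-compartment dilutional in vitro PK model at 37°C in 10% Mueller-Hinton broth, stirred, flow 132 ml/h. […] Inoculum 10^6 CFU/ml added 45 min before dosing, or 10^8 CFU/ml run overnight. Viable counts with β-lactamase neutralisation. AUBKC by log-linear trapezoidal rule, at least triplicate.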

Staphylococcus aureus [4] = experiment: T>MIC for 4-log drop in count in methicillin-resistant Staphylococcus aureus 33815 in in vitro pharmacokinetic model after 24 hrs using 10^6 CFU/ml inoculum; assay type: functional
Staphylococcus aureus [5] = experiment: T>MIC for 2-log drop in count in methicillin-resistant Staphylococcus aureus 33820 in in vitro pharmacokinetic model after 24 hrs using 10^6 CFU/ml inoculum; assay type: functional
Staphylococcus aureus [6] = experiment: AUBKC (0 to 48 hrs) in methicillin-resistant Staphylococcus aureus 33922 infected in in vitro pharmacokinetic model at 750 mg, iv every 8 hrs using 10^6 CFU/ml inoculum; assay type: functional; method in brief: as §1
Staphylococcus aureus [7] = experiment: Antibacterial activity against methicillin-resistant Staphylococcus aureus 33815 by broth dilution method; assay type: functional
Method in brief: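 Standard CLSI broth dilution MIC.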

Staphylococcus aureus [8] = experiment: AUBKC (0 to 48 hrs) in methicillin-resistant Staphylococcus aureus 33827 infected in in vitro pharmacokinetic model at 1500 mg, iv every 8 hrs using 10^8 CFU/ml inoculum; assay type: functional; method in brief: as §1
Staphylococcus aureus [9] = experiment: Antibacterial activity against methicillin-resistant Staphylococcus aureus 33827 infected in in vitro pharmacokinetic model assessed as reduction in viable count at 750 mg, iv every 8 hrs measured after 24 hrs using 10^6 CFU/ml inoculum; assay type: functional
Method in brief: (§2)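 Single-compartment dilutional in vitro PK model, 10% Mueller-Hinton broth, 37°C, stirred, dilution 132 ml/h. […] Inoculum 10^6 CFU/ml (added 45 min pre-dose) or 10^8 CFU/ml (run overnight). Viable counts by spiral plating, beta-lactamase neutralization, detection limit 10^2 CFU/ml. At least triplicate.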

Staphylococcus aureus [10] = experiment: AUBKC (0 to 24 hrs) in methicillin-resistant Staphylococcus aureus 33922 infected in in vitro pharmacokinetic model at 750 mg, iv every 8 hrs using 10^8 CFU/ml inoculum; assay type: functional; method in brief: as §1
Staphylococcus aureus [11] = experiment: AUBKC (0 to 24 hrs) in methicillin-resistant Staphylococcus aureus 33827 infected in in vitro pharmacokinetic model at 750 mg, iv every 8 hrs using 10^6 CFU/ml inoculum; assay type: functional; method in brief: as §1
Staphylococcus aureus [12] = experiment: Antibacterial activity against methicillin-resistant Staphylococcus aureus 33829 infected in in vitro pharmacokinetic model assessed as reduction in viable count at 1500 mg, iv every 8 hrs measured after 48 hrs using 10^6 CFU/ml inoculum; assay type: functional; method in brief: as §2
Staphylococcus aureus [13] = experiment: T>MIC for 3-log drop in count in methicillin-sensitive Staphylococcus aureus 5956 in in vitro pharmacokinetic model after 24 hrs using 10^8 CFU/ml inoculum; assay type: functional
Method in brief: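 Dose-ranging: 7–13 simulated regimens per strain giving T>MIC of 0–100% (MIC from 10% MHB), at 106 or 10^8 CFU/ml as stated.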

Staphylococcus aureus [14] = experiment: T>MIC for static effect in methicillin-resistant Staphylococcus aureus 33827 in in vitro pharmacokinetic model after 24 hrs using 10^6 CFU/ml inoculum; assay type: functional
Staphylococcus aureus [15] = experiment: T>MIC for 4-log drop in count in methicillin-resistant Staphylococcus aureus 33827 in in vitro pharmacokinetic model after 24 hrs using 10^8 CFU/ml inoculum; assay type: functional
Staphylococcus aureus [16] = experiment: Antibacterial activity against methicillin-resistant Staphylococcus aureus 33827 infected in in vitro pharmacokinetic model assessed as reduction in viable count at 750 mg, iv every 8 hrs measured after 48 hrs using 10^6 CFU/ml inoculum; assay type: functional; method in brief: as §2
Staphylococcus aureus [17] = experiment: T>MIC in methicillin-sensitive Staphylococcus aureus 5956 infected in vitro pharmacokinetic model at 750 mg, iv every 8 hrs; assay type: functional
Staphylococcus aureus [18] = experiment: AUBKC (0 to 48 hrs) in methicillin-resistant Staphylococcus aureus 33820 infected in in vitro pharmacokinetic model at 750 mg, iv every 8 hrs using 10^6 CFU/ml inoculum; assay type: functional; method in brief: as §1
Staphylococcus aureus [19] = experiment: Antibacterial activity against methicillin-resistant Staphylococcus aureus 33827 in in vitro pharmacokinetic model assessed as viable count at 6 times of MIC; assay type: functional
Method in brief: (§3)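 Population analysis before drug exposure (time 0). Model samples were plated on nutrient agar without drug and with tomopenem at 2×, 4× and 6× MIC (10% MHB MIC), and growth was recorded as log CFU/ml. Detection limit 2 log10.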

Staphylococcus aureus [20] = experiment: T>MIC for 1-log drop in count in methicillin-resistant Staphylococcus aureus 33922 in in vitro pharmacokinetic model after 24 hrs using 10^8 CFU/ml inoculum; assay type: functional
Staphylococcus aureus [21] = experiment: T>MIC for 2-log drop in count in methicillin-resistant Staphylococcus aureus 33922 in in vitro pharmacokinetic model after 24 hrs using 10^6 CFU/ml inoculum; assay type: functional
Staphylococcus aureus [22] = experiment: Antibacterial activity against methicillin-resistant Staphylococcus aureus 33827 infected in in vitro pharmacokinetic model assessed as reduction in viable count at 1500 mg, iv every 8 hrs measured after 12 hrs using 10^8 CFU/ml inoculum; assay type: functional; method in brief: as §2
Staphylococcus aureus [23] = experiment: Antibacterial activity against methicillin-resistant Staphylococcus aureus 33815 assessed as viable count at 4 times of MIC after 48 hrs using 10^6 CFU/ml inoculum; assay type: functional, organism-based
Method in brief: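 Population analysis during tomopenem dose-ranging runs in the in vitro PK model (10^6 CFU/ml, T>MIC 0-100%). […] Growth counted as log CFU/ml, detection limit 2 log10.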

Staphylococcus aureus [24] = experiment: Antibacterial activity against methicillin-resistant Staphylococcus aureus 33827 infected in in vitro pharmacokinetic model assessed as reduction in viable count at 750 mg, iv every 8 hrs measured after 24 hrs using 10^8 CFU/ml inoculum; assay type: functional; method in brief: as §2
Staphylococcus aureus [25] = experiment: Antibacterial activity against methicillin-resistant Staphylococcus aureus 33827 in in vitro pharmacokinetic model assessed as viable count at 4 times of MIC; assay type: functional; method in brief: as §3
Staphylococcus aureus [26] = experiment: Antibacterial activity against methicillin-resistant Staphylococcus aureus 33820 infected in in vitro pharmacokinetic model assessed as time required to 99.9% killing at 1500 mg, iv every 8 hrs using 10^6 CFU/ml inoculum; assay type: functional
Staphylococcus aureus [27] = experiment: Antibacterial activity against methicillin-sensitive Staphylococcus aureus 5956 assessed as viable count at 2 times of MIC after 24 hrs using 10^6 CFU/ml inoculum; assay type: functional, organism-based
Staphylococcus aureus [28] = experiment: Antibacterial activity against methicillin-resistant Staphylococcus aureus 33922 infected in in vitro pharmacokinetic model assessed as reduction in viable count at 1500 mg, iv every 8 hrs measured after 36 hrs using 10^6 CFU/ml inoculum; assay type: functional

C[C@@H](O)[C@H]1C(=O)N2C(C(=O)O)=C(S[C@H]3C[C@@H](C(=O)N4CC[C@H](NC(=O)CNC(=N)N)C4)N(C)C3)[C@H](C)[C@H]12 [TOMOPENEM]
log10CFU/ml (Staphylococcus aureus [1]): 4.4
Time (Staphylococcus aureus [2]): 12 h
AUBC (Staphylococcus aureus [3]): 124.7 log10CFU/ml.hr
fT>MIC (Staphylococcus aureus [4]): 29.6%
fT>MIC (Staphylococcus aureus [5]): 14.5%
AUBC (Staphylococcus aureus [6]): 27.7 log10CFU/ml.hr
MIC (Staphylococcus aureus [7]): 16 µg/mL (≈ 29.8 µM)
AUBC (Staphylococcus aureus [8]): 93.5 log10CFU/ml.hr
log10CFU/ml (Staphylococcus aureus [9]): 3.6
AUBC (Staphylococcus aureus [10]): 71.5 log10CFU/ml.hr
AUBC (Staphylococcus aureus [11]): 27.4 log10CFU/ml.hr
log10CFU/ml (Staphylococcus aureus [12]): 3.8
fT>MIC (Staphylococcus aureus [13]): 12.8%
fT>MIC (Staphylococcus aureus [14]): 15.4%
fT>MIC (Staphylococcus aureus [15]): 79.1%
log10CFU/ml (Staphylococcus aureus [16]): 3.3
fT>MIC (Staphylococcus aureus [17]): 100%
AUBC (Staphylococcus aureus [18]): 28.6 log10CFU/ml.hr
log10CFU/ml (Staphylococcus aureus [19]): <2
fT>MIC (Staphylococcus aureus [20]): 2%
fT>MIC (Staphylococcus aureus [21]): 5.4%
log10CFU/ml (Staphylococcus aureus [22]): 3.4
Activity (Staphylococcus aureus [23]): Active
log10CFU/ml (Staphylococcus aureus [24]): 5.2
log10CFU/ml (Staphylococcus aureus [25]): <2
Time (Staphylococcus aureus [26]): 12 h
Activity (Staphylococcus aureus [27]): inactive
log10CFU/ml (Staphylococcus aureus [28]): 4.2
